# Wee1 degr inh: blocks degradation of human Wee1 kinase; reporter increase, % at 5 µM; AID 1321; P30291; 220,000 tested, 1.2% active; HeLa Luc-Wee1K328M stability, luciferase luminescence; 100% = proteasome inhibitor MG132 effect;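 active = activation above the mean of all tested compounds plus 3 SD, set per screening run, cut at about 8.8% in these data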;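 note: cells exposed to compound for 20 h before luminescence read; 0% = DMSO alone and 100% = MG132 at 30 µM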
# Arbovirus inh: antivirals against arbovirus infection; inhibition, % at 10 µM; arbovirus infection cell-based antiviral screen; 200,000 tested, 0.37% active; in the data active = inhibition above about 30%
# Rad51 HR inh: Rad51 (human) homologous recombination inhibition; AID 1385; inhibition, % at 10 µM; 200,000 tested, 0.085% active; hRad51 DNA strand exchange, fluorescence dequenching; Q06609;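 active = inhibition above 40% at the single screening dose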;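 note: 0% = DMSO control wells and 100% = blanks with heterologous ssDNA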
#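 Test system: preformed human Rad51 ssDNA filaments; also added: Donor/quencher-labelled 47-bp dsDNA substrate; doses: 10 µM final, single point; times: 37 °C 15-min filament assembly, 30-min compound preincubation, 15-min exchange; detection: FRET fluorescence dequenching, excitation 485 nm, emission 520 nm; read-out basis: Fluorescence-based percent inhibition, control- and blank-normalised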
# PKD1 inh: PKD1 (human) kinase inhibition | PKD1 kinase fluorescence polarization assay | inhibition, % (no concentration beside the values) | 200,000 tested, 0.056% active | Q15139 | AID 797
# Target sequence (Q15139 whole entry, looked up): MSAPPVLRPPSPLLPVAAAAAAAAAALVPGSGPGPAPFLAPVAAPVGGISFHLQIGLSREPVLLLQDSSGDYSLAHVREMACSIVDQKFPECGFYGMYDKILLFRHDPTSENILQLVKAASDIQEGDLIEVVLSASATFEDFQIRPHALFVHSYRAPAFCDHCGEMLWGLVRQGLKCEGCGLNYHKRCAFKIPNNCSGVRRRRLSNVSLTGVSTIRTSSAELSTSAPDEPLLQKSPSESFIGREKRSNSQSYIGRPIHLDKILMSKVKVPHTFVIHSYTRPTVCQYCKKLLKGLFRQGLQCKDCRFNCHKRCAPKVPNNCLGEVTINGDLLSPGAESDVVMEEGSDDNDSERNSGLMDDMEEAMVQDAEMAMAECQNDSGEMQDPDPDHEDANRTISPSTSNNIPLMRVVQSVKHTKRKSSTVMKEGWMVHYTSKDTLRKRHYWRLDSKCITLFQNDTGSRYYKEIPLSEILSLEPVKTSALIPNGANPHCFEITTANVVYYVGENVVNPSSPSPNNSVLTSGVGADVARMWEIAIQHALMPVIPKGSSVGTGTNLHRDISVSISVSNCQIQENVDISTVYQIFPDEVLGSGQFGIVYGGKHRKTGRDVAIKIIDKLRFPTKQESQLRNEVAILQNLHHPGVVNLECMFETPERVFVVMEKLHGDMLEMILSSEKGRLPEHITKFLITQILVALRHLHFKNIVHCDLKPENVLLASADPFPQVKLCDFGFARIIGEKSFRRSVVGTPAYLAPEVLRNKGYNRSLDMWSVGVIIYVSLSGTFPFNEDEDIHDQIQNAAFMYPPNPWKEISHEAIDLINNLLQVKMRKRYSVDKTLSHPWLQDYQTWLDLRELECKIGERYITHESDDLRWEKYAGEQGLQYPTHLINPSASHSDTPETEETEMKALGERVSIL
# L major viab: inhibitors of Leishmania major promastigote growth. Leishmania major promastigotes, resazurin fluorescence viability. inhibition, % at 10 µM. 200,000 tested, 9% active. AID 1063;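 note: promastigotes grown with compound for 44 hours at 28 °C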
# CHOP inh: blocks CHOP induction under ER stress; CHO-K1 CHOP-promoter luciferase, tunicamycin-induced, 15-18 h; inhibition, % at 10 µM; 220,000 tested, 3.8% active; AID 2732;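 active = compounds that reduced the stress-induced luciferase reporter signal by more than about 70% of percent inhibition, limit read from the data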;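 note: 0% = tunicamycin plus vehicle and 100% = wells without tunicamycin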
# CHOP inh conf: confirmation of CHOP induction inhibitors | shares compounds with CHOP inh | inhibition, % at 10 µM | 2,100 tested, 45% active | CHO-CHOP promoter luciferase reporter, tunicamycin-induced, luminescence;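 active = mean of three repeat readings of reporter signal inhibition above a set limit, cut at about 70% in these data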;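 note: 0% = tunicamycin plus vehicle and 100% = wells lacking tunicamycin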
# Numbers without * were called inactive; . = no result shown; ! = not confirmed by another sample. Most compounds without a hit are left out; they make up all but 12% or so of the library. Cut-off read from the data, not from the text of the source, unless noted: active = inhibition above about 50%; inactive = the rest.
SMILES,Wee1 degr inh,Arbovirus inh,Rad51 HR inh,PKD1 inh,L major viab,CHOP inh,CHOP inh conf
O=C1NC[C@@H](Cc2cccc3ccccc23)N(CCc2cc(C(F)(F)F)cc(C(F)(F)F)c2)C1=O,.,.,-2,.,.,97*,133*
O=C1NC(=S)S/C1=C\C=C\c1ccc([N+](=O)[O-])o1,1,.,.,.,.,105*,117*
C=CCn1c(=O)c(C(=O)Nc2ccccc2O)c(O)c2ccccc21,2,16,-5,-1,-2,104*,-64
CCS(=O)(=O)c1ccc(C(=O)Nc2ccccc2OC)c(Cl)c1Cl,3,7,-5,6,-2,16,.
CN(C(=O)COc1cc(=O)n(C)c2ccccc12)c1cccc(Cl)c1,8,-3,-3,-6,15,19,.
Fc1cccc(/C=N/NC(=S)Nc2ccccc2Cl)c1,0,-13,3,-1,-3,104*,-33
Cc1onc(-c2ccc(Cl)cc2Cl)c1-c1csc(COc2ccccc2)n1,2,.,9,.,.,23,.
CC(NCc1ccc(F)cc1)C(=O)NC1CCCCC1 (stereo unspecified),-2,-1,31,7,1,19,.
Cc1cc(Sc2nc(N)ncc2[N+](=O)[O-])ncn1,-1,-12,2,-2,17,106*,26
O=C1/C(=C/c2cccnc2)SC(=S)N1N1CCOCC1,0,.,3,.,.,-10,.
Cc1ccc(-n2c(=O)[nH]c3c(C(N)=O)nc(-c4ccc(C)o4)nc32)cc1,-2,-1,.,22,34,107*,121*
O=C1c2sc3nc4ccccc4n3c2C(=O)N1c1ccccc1Cl,2,5,5,2,-13,106*,-5
CN1CC(c2ccccc2Cl)C2(COc3ccccc3C2=O)C12C(=O)Nc1ccccc12 (stereo unspecified),2,-18,0,-7,31,68,.
COc1c(CC=C(C)C)cc(C2CC(=O)c3c(O)cc(O)cc3O2)cc1CC=C(C)C (stereo unspecified),.,.,-4,.,.,104*,110*
O=C(CCl)N1CCN2C(=O)c3ccccc3C12c1ccc(Cl)cc1 (stereo unspecified),-1,-31,-13,-8,100*,105*,113*
CC(C)(C)c1ccc(OCC(=O)N/N=C/c2ccc(N3CCOCC3)cc2)cc1,-2,-12,17,-6,0,105*,65
CCN1CCN(CC2CC3C=CC2C3)CC1 (stereo unspecified),-3,-10,5,13,12,-7,.
Cc1ccn2c(Nc3ccc4c(c3)OCO4)c(-c3ccc(O)cc3)nc2c1,4,.,10,.,.,-30,.
CCc1ccc(-c2nc(NC(=O)c3ccc(OCC(=O)Nc4ccc(F)cc4)c(OC)c3)sc2C)cc1,0,0,5,-11,-3,27,.
O=C(CCCCCNc1nc(=S)[nH]c2ccccc12)NCCC1=CCCCC1,1,14,-14,-5,-3,101*,22
CC1CCN(c2cc(N3CCN(C(=O)c4ccc(F)c(F)c4)CC3)c([N+](=O)[O-])cc2F)CC1,1,3,23,-2,3,54,.
COc1cc(N=c2oc3c(C)ncc(CO)c3cc2C(N)=O)cc(OC)c1OC,-3,5,17,6,8,-5,.
Oc1[nH]c2ccccc2c1C1=NCCCCC1,0,-7,-2,2,17,21,.
O=C(Nc1cccc(Cl)c1)C1CCCN(S(=O)(=O)c2ccc(F)cc2)C1 (stereo unspecified),0,-8,0,-5,15,99*,42
COc1ccc(-c2cc(C(F)(F)F)nc(SCC(=O)Nc3ccc4c(c3)OCO4)n2)cc1,-4,-5,5,1,41,99*,66
SMILES,Wee1 degr inh,Arbovirus inh,Rad51 HR inh,PKD1 inh,L major viab,CHOP inh,CHOP inh conf
Cc1ccccc1NC(=O)/C=C/c1ccc([N+](=O)[O-])s1,2,-35,-24,8,82*,102*,79*
Cc1nnc(Sc2cc(NCCO)c([N+](=O)[O-])c3nonc23)s1,8,-39,22,1,-6,98*,-11
CC(C)N(C)CCOC(=O)C1COc2ccccc2O1 (stereo unspecified),-3,.,-4,.,.,0,.
C/C(=N\NC(N)=S)c1ccccc1,-2,.,6,.,.,0,.
CCc1ccc(/C=C2\SC(N3CCCC3)=NC2=O)cc1,-1,-1,-20,-3,14,-8,.
CCOC(=O)COc1ccc(/C=C/[N+](=O)[O-])c(OCC(=O)OCC)c1,-4,-22,-4,11,100*,111*,-96
COc1ccccc1-c1cn[nH]c1-c1ccc(OCc2ccc([N+](=O)[O-])cc2)cc1O,-1,.,9,.,.,99*,-11
CC(C)(C)OC(=O)NCCc1nnc(S(=O)(=O)Cc2ccc(Cl)cc2Cl)o1,-2,-26,.,-2,-4,106*,129*
COc1cc(NC(=O)COc2ccccc2[N+](=O)[O-])ccc1NC(=O)c1cccs1,6,-3,.,1,-5,104*,105*
COc1ccc(C#Cc2c(-c3ccsc3)oc3ccc(-c4cc(OC)c(OC)c(OC)c4)cc23)cc1,.,.,-9,.,.,.,.
CCOC(=O)c1sc2cccc(Cl)c2c1N,2,-1,1,-3,-3,35,.
CCCOc1ccc(Oc2nc(-c3ccncc3)nc3ccccc23)cc1,-2,.,12,.,.,0,.
CC(C)(C)c1ccc(S(=O)(=O)N2CCC(CO)(CC3CCCCO3)CC2)cc1 (stereo unspecified),0,5,-5,-8,4,43,.
CN(C(=O)COC(=O)c1ccccc1C(=O)N1CCN(c2ccccc2)CC1)c1ccccc1,-2,-2,4,0,0,7,.
CN(C)c1ccc(/C=C/c2ccc3c4ccccc4ccc3[n+]2-c2ccccc2)cc1,-4,-33,51*,1,100*,108*,123*
Cc1n[nH]c(C)c1CCc1nc2c3ccccc3nc(SCC(=O)Nc3ccccc3F)n2n1,-1,5,-5,-1,16,98*,-16
FC(F)Sc1ccc(NC(=S)NCC2CCCCC2)cc1,3,-36,1,5,23,106*,15
CCC(C)c1ccc(O)c(NC(=O)c2cncc(Br)c2)c1 (stereo unspecified),-2,19,-6,-1,18,111*,82*
O=C(NCc1nc2ccccc2[nH]1)C1=C[C@H](c2ccc3c(c2)OCO3)C[C@H](OCc2ccc(CO)cc2)O1,2,-4,-5,10,8,60,.
N#CC1CCCc2c1[nH]c1ccc([N+](=O)[O-])cc21 (stereo unspecified),0,.,.,.,.,-1,.
COc1ccccc1NS(=O)(=O)c1cccc(NC(=O)Nc2cccc(Cl)c2)c1,-3,-9,-22,0,100*,101*,51
